Data set [1] is described as follows: Protection index, ratio of TD50 for neurotoxicity in ip dosed mouse by rotarod test to ED50 for anticonvulsant activity in mouse by maximal electroshock seizure test. The format is toxicity, organism-based. To be noted: in vivo, read-out: Ratio TD50/ED50.
The test system of data set [2] is Mus musculus. Nature of the data set: Anticonvulsant activity in mouse assessed as increase in electroconvulsive threshold at 2.5 mg/kg, ip by maximal electroshock seizure threshold test relative to control. In kind it is functional. Background: In the maximal electroshock model the usual endpoint is tonic extension of the hind limbs.
Data set [3] concerns Mus musculus. Nature of the data set: Anticonvulsant activity in mouse assessed as current strength required to induce tonic hind-limb extension in 50% of the animals at 2.5 mg/kg, ip by maximal electroshock seizure threshold test (reference value: 6.05 to 8.13 mA). In kind it is functional.
The nature of data set [4]: Neurotoxicity in ip dosed mouse assessed as motor impairment measured for one min by rotarod test. The format is toxicity, organism-based. To be noted: in vivo. The essentials:
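Mice trained on an accelerating rotarod, then tested at least 24 h later after ip pretreatment, on a rod turning at 10 rpm. Neurotoxicity was scored as failure to stay on the rod for one minute. Read-out is mice impaired over mice tested.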
A general note: Falling from the rotarod earlier than controls is read as motor impairment.

Data set [5] deals with Mus musculus. Description: Anticonvulsant activity in mouse assessed as protection against maximal electroshock-induced seizures at 100 mg/kg, ip. In kind it is functional, organism-based. In short, it runs like this: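 Mice dosed ip; maximal seizures induced by auricular electroshock (25 mA, 500 V, 50 Hz, 0.2 s). Endpoint: hind-limb tonic extension; animals without it scored protected. Read-out is number protected over number tested.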

For data set [6], the system named is Mus musculus. Nature of the data set: Toxicity in mouse at 100 mg/kg, ip measured during maximal electroshock seizure test. To be noted: in vivo. In kind it is organism-based.
The subject of data set [7] is Mus musculus. Nature of the data set: Anticonvulsant activity in mouse assessed as current strength required to induce tonic hind-limb extension in 50% of the animals at 10 mg/kg, ip by maximal electroshock seizure threshold test (reference value: 6.05 to 8.13 mA). The format is functional.
Data set [8] deals with Mus musculus. Description: Analgesic activity in mouse assessed as decrease in time of paw licking during phase 1 at 24 mg/kg, ip measured for 5 mins by formalin test relative to control. The format is functional. Further details: scale not given: the % may be the effect or the level left. The essentials:
(§1)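 Formalin test in mice: 20 μL of 5% formalin injected intraplantarly into the right hind paw. Each mouse was observed alone in a glass beaker for 30 min. Time (s) spent licking or biting the injected paw was recorded at 0–5 min (acute phase) and 15–30 min (inflammatory phase).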

Data set [9] relates to Mus musculus. Nature of the data set: Anticonvulsant activity in mouse assessed as protection against subcutaneous pentylenetetrazole-induced seizures at 100 mg/kg, ip measured for 30 mins post pentylenetetrazole challenge at 0.5 hrs after compound dosing relative to control. The format is functional.
Data set [10] concerns Mus musculus. Description: Anticonvulsant activity in mouse assessed as protection against subcutaneous pentylenetetrazole-induced seizures by measuring latency time of tonic seizures at 100 mg/kg, ip measured for 30 mins post pentylenetetrazole challenge at 0.5 hrs after compound dosing (reference value: 562.8 to 614.9 secs). The format is functional.
Data set [11] deals with Mus musculus. Nature of the data set: Anticonvulsant activity in ip dosed mouse assessed as protection against maximal electroshock-induced seizures. In kind it is functional. The essentials: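 Mice were dosed ip. Maximal seizures were induced by auricular electrodes (25 mA, 500 V, 50 Hz, 0.2 s). Absence of hind-limb tonic extension counted as protection. […] Motor impairment was scored on a 10 rpm rotarod, giving TD50 the same way.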

The subject of data set [12] is Mus musculus. Nature of the data set: Toxicity in mouse at 30 mg/kg, ip measured during maximal electroshock seizure test. The format is organism-based. To be noted: in vivo.
Data set [13] relates to Mus musculus. Nature of the data set: Toxicity in mouse at 20 mg/kg, ip measured during maximal electroshock seizure test. To be noted: in vivo. In kind it is organism-based.
Data set [14] relates to Mus musculus. Description: Analgesic activity in mouse assessed as decrease in time of paw licking during phase 2 at 24 mg/kg, ip measured for 15 to 30 mins by formalin test relative to control. In kind it is functional. Further details: scale not given: the % may be the effect or the level left. The essentials:
as §1

The test system of data set [15] is Mus musculus. Nature of the data set: Toxicity in mouse at 25 mg/kg, ip measured during maximal electroshock seizure test. The format is organism-based. To be noted: in vivo.
For data set [16], the system named is Mus musculus. Description: Neurotoxicity in mouse assessed as motor impairment by measuring time of escaping from chimney at 24 mg/kg, ip measured for 60 secs (reference value: 8.87 +/- 1.79 secs). The format is toxicity, organism-based. The note with it: in vivo, 1 min. In short, it runs like this:
(§2)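 Mice dosed ip; trained, selected animals placed in a horizontal tube 25 cm long and 2.5 cm in diameter, then tube reversed so mice must climb out backward. Read-outs: escape time (s) ± SEM and % animals losing coordination versus control. Unpaired t test.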

Data set [17] concerns Mus musculus. Nature of the data set: Neurotoxicity in mouse assessed as motor impairment by measuring loss of coordination at 24 mg/kg, ip measured for 60 secs by chimney test relative to control. The format is toxicity, organism-based. To be noted: in vivo, 1 min. In short, it runs like this:
as §2

The subject of data set [18] is Mus musculus. Nature of the data set: Toxicity in mouse assessed as effect on spontaneous activity at 24 mg/kg, ip measured for 30 mins by photoresistor actometer relative to control. The format is organism-based. The note with it: in vivo, 0.5 h. In short, it runs like this: (§3)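 Mice dosed ip; locomotor activity by photoresistor actometers counting light-beam interruptions. Each mouse was habituated 30 min in a cage, then crossings were counted over a 30 min session. Data are mean ± SEM and % change vs control; unpaired t test.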

For data set [19], the system named is Mus musculus. Description: Anticonvulsant activity in mouse assessed as increase in electroconvulsive threshold at 10 mg/kg, ip by maximal electroshock seizure threshold test relative to control. In kind it is functional.
Data set [20] has as its system Mus musculus. Nature of the data set: Anticonvulsant activity in mouse assessed as current strength required to induce tonic hind-limb extension in 50% of the animals at 20 mg/kg, ip by maximal electroshock seizure threshold test (reference value: 6.05 to 8.13 mA). The format is functional.
The subject of data set [21] is Mus musculus. Description: Analgesic activity in mouse assessed as decrease in time of paw licking during phase 1 at 33 mg/kg, ip measured for 5 mins by formalin test relative to control. In kind it is functional. More on the design: scale not given: the % may be the effect or the level left. In short, it runs like this: as §1
Data set [22] relates to Mus musculus. Description: Anticonvulsant activity in mouse assessed as protection against subcutaneous pentylenetetrazole-induced seizures at 80 mg/kg, ip measured for 30 mins post pentylenetetrazole challenge at 0.5 hrs after compound dosing relative to control. In kind it is functional.
The subject of data set [23] is Mus musculus. Description: Neurotoxicity in mouse assessed as motor impairment by measuring loss of coordination at 33 mg/kg, ip measured for 60 secs by chimney test relative to control. The format is toxicity, organism-based. The note with it: in vivo, 1 min. In short, it runs like this:
as §2

Data set [24] concerns Mus musculus. Nature of the data set: Analgesic activity in mouse assessed as decrease in time of paw licking during phase 2 at 33 mg/kg, ip measured for 15 to 30 mins by formalin test relative to control. In kind it is functional. More on the design: scale not given: the % may be the effect or the level left. The essentials:
as §1

In data set [25] the test system is Mus musculus. Description: Neurotoxicity in mouse assessed as motor impairment by measuring time of escaping from chimney at 33 mg/kg, ip measured for 60 secs (reference value: 8.87 +/- 1.79 secs). The format is toxicity, organism-based. The note with it: in vivo, 1 min. In short, it runs like this: as §2
For data set [26], the system named is Mus musculus. Nature of the data set: Toxicity in mouse at 60 mg/kg, ip measured during maximal electroshock seizure test. In kind it is organism-based. The note with it: in vivo.
In data set [27] the test system is Mus musculus. Nature of the data set: Anticonvulsant activity in mouse assessed as increase in electroconvulsive threshold at 20 mg/kg, ip by maximal electroshock seizure threshold test relative to control. In kind it is functional.
The test system of data set [28] is Mus musculus. Nature of the data set: Anticonvulsant activity in mouse assessed as protection against subcutaneous pentylenetetrazole-induced seizures by measuring latency time of tonic seizures at 80 mg/kg, ip measured for 30 mins post pentylenetetrazole challenge at 0.5 hrs after compound dosing (reference value: 562.8 to 614.9 secs). The format is functional.

Data set [29] relates to Mus musculus. Description: Toxicity in mouse assessed as effect on spontaneous activity at 33 mg/kg, ip measured for 30 mins by photoresistor actometer relative to control. In kind it is organism-based. The note with it: in vivo, 0.5 h. The essentials: as §3

Active and inactive are the calls of the source.

With `O=C1NC(=O)C(c2ccccc2)(c2ccccc2)N1` [PHENYTOIN], the selectivity ratio in data set [1] was determined as 10.3. Moreover, the values for the Activity in data set [2] and in [3] were 23.31% and 7.46 mA, respectively. Further, the TD50 (usually the 50% point of the dose-response relation for the toxic effect studied) at 1 min in [4] was determined as 68.7 mg/kg.
In the case of `Cc1cccc(Cl)c1OCCOCCNCC(O)c1ccccc1` (racemic), the result in data set [5] was Active. Besides, the Activity entry in [6] is recorded as “Non-Toxic”; in data set [7] it was 11.09 mA; in data set [8] it was 8.57%; in [12], “Non-Toxic”; in data set [13] it was “Non-Toxic”; in [14], 8.8%. For the same compound, the Activity result in [15] is listed as “Non-Toxic”; in data set [17], 0%; in [18], 44.39%; in data set [19] it was 56.64%. For the same compound, the selectivity ratio in [1] was 4.3. Besides, the outcome in data set [9] was inactive. In addition, the Time in [10] turned out to be 219.6 s; in data set [16], 3.5 s. Moreover, the ED50 (commonly the dose at which the effect has come halfway, by size or by number of responders) in [11] worked out at 23.9 mg/kg.
Turning to `Cc1cccc(OCCOCCN[C@H]2CCCC[C@@H]2O)c1C` (racemic), the Activity in data set [20] is 7.01 mA; in data set [21] it was 25.47%; in data set [22], 2.05%; in [6], “Non-Toxic”; in data set [23], 0%; in [24] it was 70.13%. Also, the Activity result in [26] is “Non-Toxic”; in [29], 3.42%. Further, the result in [5] was Active. For the same compound, in data set [1], the selectivity ratio came out at 1.44. In addition, the ED50 in data set [11] was 32.9 mg/kg. Further, the Time in data set [25] came to 4.13 s; in data set [28], 596 s. The outcome in data set [27] was inactive. Moreover, the TD50 at 1 min in data set [4] turned out to be 47.4 mg/kg.

The values are drawn from ChEMBL document CHEMBL4261484, “Design, synthesis and anticonvulsant-analgesic activity of new N-[(phenoxy)alkyl]- and N-[(phenoxy)ethoxyethyl]aminoalkanols” (Medchemcomm, 2017).
